Data from ChEMBL document CHEMBL1123096, “Alpha-adrenoreceptor reagents. 3. Synthesis of some 2-substituted 1,4-benzodioxans as selective presynaptic alpha 2-adrenoreceptor antagonists” (J Med Chem, 1985).

Assays:
[1] = molecular target: T1, Adrenergic receptor alpha-1 (Rattus norvegicus, UniProt P15823+P23944+P43140); assay: Alpha-1 adrenergic receptor activity in a rat anococcygeus. Values ranges from 6.17-6.38
T1 sequence (P15823 whole entry): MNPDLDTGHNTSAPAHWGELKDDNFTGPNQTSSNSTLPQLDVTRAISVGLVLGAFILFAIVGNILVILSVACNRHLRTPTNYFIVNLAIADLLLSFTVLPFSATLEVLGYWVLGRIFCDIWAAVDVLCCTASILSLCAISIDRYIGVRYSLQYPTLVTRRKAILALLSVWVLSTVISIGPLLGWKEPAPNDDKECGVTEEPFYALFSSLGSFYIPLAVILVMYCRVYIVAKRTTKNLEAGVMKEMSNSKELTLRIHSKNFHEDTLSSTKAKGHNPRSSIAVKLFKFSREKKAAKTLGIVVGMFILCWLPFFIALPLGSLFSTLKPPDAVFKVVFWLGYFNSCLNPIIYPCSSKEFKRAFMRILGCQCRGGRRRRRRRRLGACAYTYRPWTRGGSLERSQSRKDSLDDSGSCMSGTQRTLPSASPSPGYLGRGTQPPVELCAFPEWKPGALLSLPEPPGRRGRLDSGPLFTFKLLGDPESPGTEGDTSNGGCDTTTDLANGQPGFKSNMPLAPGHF
T1 sequence (P23944 whole entry): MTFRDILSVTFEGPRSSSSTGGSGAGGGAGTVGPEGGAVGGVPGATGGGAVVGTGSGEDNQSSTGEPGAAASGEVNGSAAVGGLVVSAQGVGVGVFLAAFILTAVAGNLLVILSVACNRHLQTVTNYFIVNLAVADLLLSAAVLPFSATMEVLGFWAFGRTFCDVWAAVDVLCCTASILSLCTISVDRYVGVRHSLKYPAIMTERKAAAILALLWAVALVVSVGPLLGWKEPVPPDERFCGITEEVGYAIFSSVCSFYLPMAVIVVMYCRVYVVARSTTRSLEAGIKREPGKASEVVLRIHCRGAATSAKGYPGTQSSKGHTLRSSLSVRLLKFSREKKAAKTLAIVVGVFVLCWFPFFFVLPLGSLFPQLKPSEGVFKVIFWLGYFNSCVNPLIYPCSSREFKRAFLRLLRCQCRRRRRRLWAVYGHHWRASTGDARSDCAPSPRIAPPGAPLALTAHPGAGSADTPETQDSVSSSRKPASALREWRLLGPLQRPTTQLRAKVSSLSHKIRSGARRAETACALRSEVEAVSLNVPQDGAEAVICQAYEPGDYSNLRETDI
T1 sequence (P43140 whole entry): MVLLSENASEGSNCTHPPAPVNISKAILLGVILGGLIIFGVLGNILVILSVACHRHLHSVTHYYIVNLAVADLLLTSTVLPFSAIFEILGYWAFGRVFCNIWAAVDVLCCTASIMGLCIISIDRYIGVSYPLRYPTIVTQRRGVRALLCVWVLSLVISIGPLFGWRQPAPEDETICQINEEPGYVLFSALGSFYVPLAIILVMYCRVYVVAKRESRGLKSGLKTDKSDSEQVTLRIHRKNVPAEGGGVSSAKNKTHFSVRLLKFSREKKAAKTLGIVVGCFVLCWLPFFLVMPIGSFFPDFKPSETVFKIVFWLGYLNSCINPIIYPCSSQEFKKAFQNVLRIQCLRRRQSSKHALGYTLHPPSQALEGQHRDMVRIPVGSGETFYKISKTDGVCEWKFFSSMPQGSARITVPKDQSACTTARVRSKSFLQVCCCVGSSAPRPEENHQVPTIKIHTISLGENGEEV

[2] = molecular target: T2, Adrenergic receptor alpha-1 (Rattus norvegicus) (UniProt P15823+P23944+P43140); assay: Alpha-1 adrenergic receptor binding activity relative to idazoxan.; format: protein assay
[3] = molecular target: T3, Adrenergic receptor alpha-2 (Rattus norvegicus) (UniProt P22086+P19328+P22909); assay: Alpha-2 adrenergic receptor antagonist activity compared to idazoxan; format: functional
Method in brief: (§1)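 Vas deferens from rat or mouse; the mouse tissue was in Mg-free Krebs at 30 °C under 0.5 g tension, stimulated at 0.1 Hz, 3 ms, 100–140 V, giving a twitch of about 100 mg. […] Standard curves were run before and after the test curve.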

[4] = molecular target: T2, Adrenergic receptor alpha-1 (Rattus norvegicus); assay: post-synaptic antagonist activity towards alpha-1 adrenergic receptor was determined. Concentration giving a dose response to phenylephrine (idazoxan=1) was reported.; format: functional
Method in brief: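 Rat anococcygeus, postsynaptic α1 antagonism. At least five phenylephrine concentration–response curves were run alone, then at least four with the antagonist present.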

[5] = molecular target: Adrenergic receptor alpha (Rattus norvegicus) (UniProt P15823+P23944+P43140+P22086+P19328+P22909); assay: Selectivity as ratio […] against alpha-2 receptor to that of alpha-1 receptor.; format: protein assay
[6] = molecular target: T4, Adrenergic receptor alpha-2 (Rattus norvegicus, UniProt P22086+P19328+P22909); assay: Alpha-2 adrenergic receptor activity in a rat vas deferens assay. Values ranges from 8.25-9.35; format: tissue-based
T4 sequence (P22086 whole entry): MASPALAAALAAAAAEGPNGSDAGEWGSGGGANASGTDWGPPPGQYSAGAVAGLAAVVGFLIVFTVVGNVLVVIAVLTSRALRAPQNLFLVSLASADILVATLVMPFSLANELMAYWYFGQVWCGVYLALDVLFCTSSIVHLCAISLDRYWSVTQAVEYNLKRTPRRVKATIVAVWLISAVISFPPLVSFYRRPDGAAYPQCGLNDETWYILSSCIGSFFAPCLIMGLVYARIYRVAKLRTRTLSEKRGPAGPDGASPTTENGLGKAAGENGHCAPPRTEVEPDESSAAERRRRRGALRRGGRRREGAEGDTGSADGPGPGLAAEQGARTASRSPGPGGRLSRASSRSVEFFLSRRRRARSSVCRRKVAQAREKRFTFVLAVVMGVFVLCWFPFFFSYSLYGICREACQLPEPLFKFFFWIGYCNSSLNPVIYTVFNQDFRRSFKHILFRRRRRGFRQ
T4 sequence (P19328 whole entry): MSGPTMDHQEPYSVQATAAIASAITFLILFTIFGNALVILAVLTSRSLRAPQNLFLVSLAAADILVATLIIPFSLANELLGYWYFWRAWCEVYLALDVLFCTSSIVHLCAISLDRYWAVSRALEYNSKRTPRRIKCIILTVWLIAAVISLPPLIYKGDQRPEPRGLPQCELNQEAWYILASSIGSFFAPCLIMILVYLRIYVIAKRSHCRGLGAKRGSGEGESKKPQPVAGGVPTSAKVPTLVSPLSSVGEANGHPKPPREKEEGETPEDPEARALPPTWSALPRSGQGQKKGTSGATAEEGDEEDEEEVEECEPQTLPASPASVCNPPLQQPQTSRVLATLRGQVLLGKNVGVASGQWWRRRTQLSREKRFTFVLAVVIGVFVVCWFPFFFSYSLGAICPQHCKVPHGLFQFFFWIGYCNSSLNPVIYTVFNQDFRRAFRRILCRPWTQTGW
T4 sequence (P22909 whole entry): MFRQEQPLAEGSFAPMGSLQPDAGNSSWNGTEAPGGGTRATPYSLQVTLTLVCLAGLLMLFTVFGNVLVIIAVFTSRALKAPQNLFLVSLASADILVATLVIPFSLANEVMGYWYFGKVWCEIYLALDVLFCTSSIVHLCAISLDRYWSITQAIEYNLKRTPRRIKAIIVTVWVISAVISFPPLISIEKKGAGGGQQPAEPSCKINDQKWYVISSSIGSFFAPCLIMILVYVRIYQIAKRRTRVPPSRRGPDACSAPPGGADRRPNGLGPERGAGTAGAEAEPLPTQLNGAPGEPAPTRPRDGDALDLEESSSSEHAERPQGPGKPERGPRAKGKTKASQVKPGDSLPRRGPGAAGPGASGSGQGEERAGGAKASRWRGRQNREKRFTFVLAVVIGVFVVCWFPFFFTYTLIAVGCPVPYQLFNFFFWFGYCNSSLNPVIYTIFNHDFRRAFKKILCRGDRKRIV
Method in brief: (§2)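 pA2 at presynaptic α2-adrenoreceptors in field-stimulated rat vas deferens. Tissue was held in Krebs solution (NaCl 118 mM, KCl 4.7 mM, CaCl2 2.5 mM, KH2PO4 1.2 mM, MgSO4 0.6 mM, NaHCO3 25 mM, dextrose 11.1 mM) gassed with 95% O2/5% CO2 at 30 °C. Stimulation was 3-ms pulses, 40 V, 0.1 Hz, with contractions recorded isometrically. Twitches were inhibited by clonidine (110 nM).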

[7] = molecular target: T3, Adrenergic receptor alpha-2 (Rattus norvegicus); assay: Presynaptic antagonist activity towards alpha-2 adrenergic receptor.; format: functional; method in brief: as §1
[8] = molecular target: T4, Adrenergic receptor alpha-2; assay: Alpha-2 adrenergic receptor antagonist activity in a rat vas deferens assay. Values ranges from 7.80-8.14; format: functional, tissue-based
[9] = molecular target: T2, Adrenergic receptor alpha-1 (Rattus norvegicus); assay: post-synaptic antagonist activity towards adrenergic receptor was determined. Concentration giving a dose response to phenylephrine (idazoxan=1) was reported.; format: functional
Method in brief: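 The agonist was phenylephrine, tested on isolated rat anococcygeus under 0.5 g initial tension. At least five phenylephrine dose-response curves were run alone, then at least four in the presence of the analogue.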

[10] = molecular target: T1, Adrenergic receptor alpha-1; assay: Alpha-1 adrenergic receptor antagonist activity in a rat anococcygeus. Values ranges from 5.19-5.44; format: functional
[11] = molecular target: T4, Adrenergic receptor alpha-2; assay: Alpha-2 adrenergic receptor antagonist activity in a rat vas deferens assay. Values ranges from 8.74-9.17; format: functional; method in brief: as §2
[12] = molecular target: T1, Adrenergic receptor alpha-1; assay: Alpha-1 adrenergic receptor antagonist activity in a rat anococcygeus. Values ranges from 6.35-6.88; format: functional
[13] = molecular target: T4, Adrenergic receptor alpha-2; assay: Alpha-2 adrenergic receptor antagonist activity in a rat vas deferens assay. Values ranges from 8.54-8.87; format: functional, tissue-based
[14] = molecular target: T1, Adrenergic receptor alpha-1; assay: Alpha-1 adrenergic receptor antagonist activity in a rat anococcygeus. Values ranges from 6.35-6.44; format: functional
[15] = molecular target: T1, Adrenergic receptor alpha-1; assay: Alpha-1 antagonist activity in a rat anococcygeus. Values ranges from 6.6-7.23; format: functional
[16] = molecular target: T4, Adrenergic receptor alpha-2; assay: Alpha-2 adrenergic receptor antagonist activity in a rat vas deferens assay. Values ranges from 9.30-9.52; format: functional, tissue-based; method in brief: as §2
[17] = molecular target: T4, Adrenergic receptor alpha-2; assay: Alpha-2 adrenergic receptor antagonist activity in a rat vas deferens assay. Values ranges from […]; format: functional, tissue-based; method in brief: as §2
[18] = molecular target: T1, Adrenergic receptor alpha-1; assay: Alpha-1 adrenergic receptor antagonist activity in a rat anococcygeus. Values ranges from 5.84-6.31; format: functional
[19] = molecular target: T1, Adrenergic receptor alpha-1; assay: Alpha-1 adrenergic receptor antagonist activity in a rat anococcygeus. Values ranges from 6.63-6.78; format: functional
[20] = molecular target: T4, Adrenergic receptor alpha-2; assay: Alpha-2 adrenergic receptor antagonist activity in a rat vas deferens assay. Values ranges from 8.31-8.44; format: functional; method in brief: as §2
[21] = molecular target: T1, Adrenergic receptor alpha-1; assay: Alpha-1 adrenergic receptor antagonist activity in a rat anococcygeus. Values ranges from 6.53-7.08; format: functional
[22] = molecular target: T4, Adrenergic receptor alpha-2; assay: Alpha-2 adrenergic receptor activity in a rat vas deferens assay. Values ranges from 8.85-9.01; format: tissue-based; method in brief: as §2
[23] = molecular target: T1, Adrenergic receptor alpha-1; assay: Alpha-1 adrenergic receptor antagonist activity in a rat anococcygeus. Values ranges from 5.37-5.48; format: functional
[24] = molecular target: T4, Adrenergic receptor alpha-2; assay: Alpha-2 adrenergic receptor antagonist activity in a rat vas deferens assay. Values ranges from 8.00-8.47; format: functional, tissue-based; method in brief: as §2
[25] = molecular target: T1, Adrenergic receptor alpha-1; assay: Alpha-1 adrenergic receptor antagonist activity in a rat anococcygeus. Values ranges from 6.50-6.62; format: functional
[26] = molecular target: T4, Adrenergic receptor alpha-2; assay: Alpha-2 adrenergic receptor antagonist activity in a rat vas deferens assay. Values ranges from 8.42-9.51; format: functional; method in brief: as §2

| Compound | Relative potency [2] | Relative potency [3] | Postsynaptic antagonist [4] | Ratio [5] | potency relative to idazoxan [7] | further results |
| --- | --- | --- | --- | --- | --- | --- |
| CCCOC1(C2=NCCN2)COc2ccccc2O1 (stereo not given) | 0.9 | 1.4 | 1 | 1.5 | 1.5 | pA2 [1]: 6.26; pA2 [6]: 8.64 |
| CC1(C2=NCCN2)COc2ccccc2O1.Cl (stereo not given) | 0.1 | 0.3 | – | 2.4 | 0.67 | pA2 [8]: 8.14; Postsynaptic antagonist [9]: 0.28; pA2 [10]: 5.44 |
| CCCC1(C2=NCCN2)COc2ccccc2O1 (stereo not given) | 1.7 | 2.6 | 3.2 | 1.5 | 4.8 | pA2 [11]: 8.92; pA2 [12]: 6.56 |
| CCC1(C2=NCCN2)COc2ccccc2O1 (stereo not given) | 1.2 | 1.6 | 2.25 | 1.3 | 3 | pA2 [13]: 8.87; pA2 [14]: 6.44 |
| COC1(C2=NCCN2)COc2ccccc2O1 (stereo not given) | 4 | 8.1 | 4 | 2.8 | 11 | pA2 [15]: 6.91; pA2 [16]: 9.41 |
| CC(C)OC1(C2=NCCN2)COc2ccccc2O1 (stereo not given) | 0.5 | 1.5 | 0.6 | 1.6 | 1 | pA2 [17]: 8.67; pA2 [18]: 6.01 |
| CCCCOC1(C2=NCCN2)COc2ccccc2O1 (stereo not given) | 2.4 | 0.7 | 2.2 | 0.7 | 1.6 | pA2 [19]: 6.7; pA2 [20]: 8.37 |
| CCOC1(C2=NCCN2)COc2ccccc2O1.Cl (stereo not given) | 2.6 | 2.6 | 7 | 0.8 | 5.9 | pA2 [21]: 6.74; pA2 [22]: 8.92 |
| C=C(C)C1(C2=NCCN2)COc2ccccc2O1.Cl (stereo not given) | 0.1 | 0.5 | 0.07 | 5.7 | 0.4 | pA2 [23]: 5.42; pA2 [24]: 8.21 |
| C=CCOC1(C2=NCCN2)COc2ccccc2O1 (stereo not given) | 1.7 | 2 | 6 | 0.3 | 2 | pA2 [25]: 6.55; pA2 [26]: 8.81 |
